Data: ChEMBL document CHEMBL3877289, “New family of antimicrobial agents derived from 1,4-naphthoquinone” (Eur J Med Chem, 2016)
In brackets after ≈: the same amount, converted by molar mass.

How the values were obtained:
[1] = Hemolytic activity in human erythrocytes at 1 to 250 ug/mL incubated for 1 hr; type: ADME, cell-based, Erythrocyte; settings: read-out: Activity
Outline: (§1)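 Human blood was collected into citrate dextrose anticoagulant. Erythrocytes were spun at 500×g for 10 min at 4 °C, then washed in PBS (10 mM phosphate, pH 7.5; 150 mM NaCl) until the supernatant was clear, and resuspended at 2%. 450 µl of suspension was mixed with compound in 50 µl DMSO (1 - 250 µg/ml), incubated 1h at 37 °C, spun at 5000×g for 10 min, and supernatant A415 was read. Controls: tetracycline and chloramphenicol negative, Triton X-100 (1%) positive.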

Staphylococcus aureus [2] = experiment: Antibacterial activity against Staphylococcus aureus ATCC 6538 after 20 hrs by microbroth dilution method; type: functional; settings: ATCC 6538, 20 h
Outline: (§2)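 MIC by broth microdilution in Mueller–Hinton broth. Strains were pre-grown 24h at 37 °C with shaking at 180 rpm. Inoculum was 5x10^5 CFU/ml, exposed 20 h at 37 °C to compound (0.001 – 5 mg/ml, DMSO solvent). MIC was the lowest concentration inhibiting observable growth. Tetracycline served as reference. Triplicate.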

Klebsiella pneumoniae = experiment: Antibacterial activity against Klebsiella pneumoniae PCM1 after 20 hrs by microbroth dilution method; type: functional; settings: PCM1, 20 h; outline: as §2
Pseudomonas aeruginosa = experiment: Antibacterial activity against Pseudomonas aeruginosa PCM 2562 after 20 hrs by microbroth dilution method; type: functional; settings: PCM 2562, 20 h; outline: as §2
Salmonella bongori = experiment: Antibacterial activity against Salmonella bongori PCM 2552 after 20 hrs by microbroth dilution method; type: functional; settings: PCM 2552, 20 h; outline: as §2
Enterobacter cloacae = experiment: Antibacterial activity against Enterobacter cloacae PCM 2569 after 20 hrs by microbroth dilution method; type: functional; settings: PCM 2569, 20 h; outline: as §2
Escherichia coli = experiment: Antibacterial activity against Escherichia coli ATCC 8739 after 20 hrs by microbroth dilution method; type: functional; settings: ATCC 8739, 20 h; outline: as §2
Enterococcus faecalis = experiment: Antibacterial activity against Enterococcus faecalis PCM 2673 after 20 hrs by microbroth dilution method; type: functional; settings: PCM 2673, 20 h; outline: as §2
Proteus vulgaris = experiment: Antibacterial activity against Proteus vulgaris PCM 2668 after 20 hrs by microbroth dilution method; type: functional; settings: PCM 2668, 20 h; outline: as §2
Staphylococcus aureus [3] = experiment: Antibacterial activity against Staphylococcus aureus CDC587 assessed as reduction in CFU/ml by <3 logs after 24 hrs; type: functional; settings: CDC587, 24 h
[4] = Hemolytic activity in human blood cells at 5 ug/mL after 48 hrs by photometric method; type: ADME, cell-based, Erythrocyte; settings: read-out: Activity
Staphylococcus aureus [5] = experiment: Antibacterial activity against Staphylococcus aureus MNPE assessed as reduction in CFU/ml by <3 logs after 24 hrs; type: functional
Staphylococcus aureus [6] = experiment: Antibacterial activity against Staphylococcus aureus LAC assessed as reduction in CFU/ml by <3 logs after 24 hrs; type: functional
Staphylococcus aureus [7] = experiment: Antibacterial activity against Staphylococcus aureus MW2 assessed as reduction in CFU/ml by <3 logs after 24 hrs; type: functional; settings: MW2, 24 h
Staphylococcus aureus [8] = experiment: Antibacterial activity against Staphylococcus aureus MN8 assessed as reduction in CFU/ml by <3 logs after 24 hrs; type: functional; settings: MN8, 24 h
[9] = Hemolytic activity in human erythrocytes at 60 ug/mL incubated for 1 hr; type: ADME, cell-based, Erythrocyte; settings: read-out: Activity; outline: as §1

Row | SMILES | hemolysis at 1 h [1] [%] | MIC (Staphylococcus aureus [2]) [µg/mL] | MIC (Klebsiella pneumoniae) [µg/mL] | MIC (Pseudomonas aeruginosa) [µg/mL] | MIC (Salmonella bongori) [µg/mL] | MIC (Enterobacter cloacae) [µg/mL] | MIC (Escherichia coli) [µg/mL] | MIC (Enterococcus faecalis) [µg/mL] | MIC (Proteus vulgaris) [µg/mL] | MIC (Staphylococcus aureus [3]) [µg/mL] | hemolysis at 48 h, 5 ug/mL [4] [%] | MIC (Staphylococcus aureus [5]) [µg/mL] | MIC (Staphylococcus aureus [6]) [µg/mL] | MIC (Staphylococcus aureus [7]) [µg/mL] | MIC (Staphylococcus aureus [8]) [µg/mL] | hemolysis at 1 h, 60 ug/mL [9] [%]
1 | COc1cc(NC(C)=O)ccc1C1=CC(=O)c2ccccc2C1=O | ≤ 2 | 15.6 (≈ 48.5 µM) | 250 (≈ 778 µM) | 250 (≈ 778 µM) | 250 (≈ 778 µM) | 250 (≈ 778 µM) | 250 (≈ 778 µM) |  |  |  |  |  |  |  |  | 
2 | COc1cc(OC)c(C2=CC(=O)c3ccccc3C2=O)c(OC)c1 |  | 250 (≈ 771 µM) | 250 (≈ 771 µM) | 250 (≈ 771 µM) | 250 (≈ 771 µM) | 250 (≈ 771 µM) | 250 (≈ 771 µM) |  |  |  |  |  |  |  |  | 
3 | O=C1C=C(N2CCC[C@H]2C(=O)O)C(=O)c2ccccc21 |  | 31.2 (≈ 115 µM) | 250 (≈ 922 µM) | 250 (≈ 922 µM) | 250 (≈ 922 µM) | 250 (≈ 922 µM) | 250 (≈ 922 µM) | 250 (≈ 922 µM) | 500 (≈ 1840 µM) |  |  |  |  |  |  | 
4 | Cc1ccc(C2=CC(=O)c3ccccc3C2=O)cc1C |  | 500 (≈ 1910 µM) | 500 (≈ 1910 µM) | 500 (≈ 1910 µM) | 500 (≈ 1910 µM) | 500 (≈ 1910 µM) | 500 (≈ 1910 µM) |  | 500 (≈ 1910 µM) |  |  |  |  |  |  | 
5 | O=C1C(c2ccccc2)=C(c2ccccc2)C(=O)c2ccccc21 |  | 62.5 (≈ 201 µM) | 500 (≈ 1610 µM) | 500 (≈ 1610 µM) | 500 (≈ 1610 µM) | 500 (≈ 1610 µM) | 250 (≈ 806 µM) |  | 500 (≈ 1610 µM) |  |  |  |  |  |  | 
6 | COc1ccc(C2=CC(=O)c3ccccc3C2=O)c(OC)c1 | ≤ 2 | 15.6 (≈ 53 µM) | 250 (≈ 849 µM) | 250 (≈ 849 µM) | 250 (≈ 849 µM) | 250 (≈ 849 µM) | 250 (≈ 849 µM) |  |  |  |  |  |  |  |  | 
7 | O=C1C=C(c2ccc(N(Cc3ccccc3)Cc3ccccc3)cc2)C(=O)c2ccccc21 |  | 250 (≈ 582 µM) | 250 (≈ 582 µM) | 250 (≈ 582 µM) | 250 (≈ 582 µM) | 250 (≈ 582 µM) | 250 (≈ 582 µM) | 250 (≈ 582 µM) |  |  |  |  |  |  |  | 
8 | COc1cc(N(C)C)ccc1C1=CC(=O)c2ccccc2C1=O |  | 7.8 (≈ 25.4 µM) | 250 (≈ 813 µM) | 250 (≈ 813 µM) | 250 (≈ 813 µM) | 250 (≈ 813 µM) | 250 (≈ 813 µM) |  |  |  |  |  |  |  |  | 
9 | CC1=CC(=O)c2ccccc2C1=O [MENADIONE] |  |  |  |  |  |  |  |  |  | 3 (≈ 17.4 µM) | 3.5 | 3 (≈ 17.4 µM) | 3 (≈ 17.4 µM) | 3 (≈ 17.4 µM) | 3 (≈ 17.4 µM) | 
10 | O=C1C=C(N[C@@H](Cc2c[nH]c3ccccc23)C(=O)O)C(=O)c2ccccc21 |  | 62.5 (≈ 173 µM) | 500 (≈ 1390 µM) | 500 (≈ 1390 µM) | 500 (≈ 1390 µM) | 500 (≈ 1390 µM) | 500 (≈ 1390 µM) | 500 (≈ 1390 µM) | 500 (≈ 1390 µM) |  |  |  |  |  |  | 
11 | Cc1cc(N(C)C)ccc1C1=CC(=O)c2ccccc2C1=O | ≤ 2 | 7.8 (≈ 26.8 µM) | 250 (≈ 858 µM) | 250 (≈ 858 µM) | 250 (≈ 858 µM) | 250 (≈ 858 µM) | 250 (≈ 858 µM) |  |  |  |  |  |  |  |  | 2
12 | O=C1C=CC(=O)c2ccccc21 [NAPHTHOQUINONE] |  | 31.2 (≈ 197 µM) | 250 (≈ 1580 µM) | 125 (≈ 790 µM) | 125 (≈ 790 µM) | 250 (≈ 1580 µM) | 125 (≈ 790 µM) | 125 (≈ 790 µM) |  |  |  |  |  |  |  | 
13 | CN(C)[C@@H]1C(O)=C(C(N)=O)C(=O)[C@@]2(O)C(O)=C3C(=O)c4c(O)cccc4[C@@](C)(O)[C@H]3C[C@@H]12 [TETRACYCLINE] |  | 7.8 (≈ 17.6 µM) | 15.6 (≈ 35.1 µM) | 15.6 (≈ 35.1 µM) | 3.9 (≈ 8.78 µM) | 7.8 (≈ 17.6 µM) | 0.5 (≈ 1.13 µM) | 31.2 (≈ 70.2 µM) | 7.8 (≈ 17.6 µM) |  |  |  |  |  |  | 
14 | O=C1C=C(N[C@@H](C(=O)O)c2ccccc2)C(=O)c2ccccc21 |  | 250 (≈ 814 µM) | 500 (≈ 1630 µM) | 500 (≈ 1630 µM) | 500 (≈ 1630 µM) | 500 (≈ 1630 µM) | 500 (≈ 1630 µM) | 500 (≈ 1630 µM) |  |  |  |  |  |  |  | 
15 | O=C1C=C(c2ccccc2)C(=O)c2ccccc21 |  |  |  | 250 (≈ 1070 µM) | 250 (≈ 1070 µM) |  |  |  |  |  |  |  |  |  |  | 
16 | CC(C)[C@H](NC1=CC(=O)c2ccccc2C1=O)C(=O)O |  | 500 (≈ 1830 µM) | 500 (≈ 1830 µM) | 500 (≈ 1830 µM) | 500 (≈ 1830 µM) | 500 (≈ 1830 µM) | 500 (≈ 1830 µM) | 500 (≈ 1830 µM) | 500 (≈ 1830 µM) |  |  |  |  |  |  | 
17 | COc1cc2ccc(C3=CC(=O)c4ccccc4C3=O)cc2cc1OC |  | 500 (≈ 1450 µM) | 500 (≈ 1450 µM) | 500 (≈ 1450 µM) | 500 (≈ 1450 µM) | 500 (≈ 1450 µM) | 500 (≈ 1450 µM) |  |  |  |  |  |  |  |  | 
18 | O=C1C=C(Nc2ccccc2)C(=O)c2ccccc21 |  | 62.5 (≈ 251 µM) | 250 (≈ 1000 µM) | 250 (≈ 1000 µM) | 250 (≈ 1000 µM) | 250 (≈ 1000 µM) | 250 (≈ 1000 µM) |  |  |  |  |  |  |  |  | 
19 | Cc1cc(C)c(C2=CC(=O)c3ccccc3C2=O)c(C)c1 |  | 15.6 (≈ 56.5 µM) | 500 (≈ 1810 µM) | 500 (≈ 1810 µM) | 500 (≈ 1810 µM) | 500 (≈ 1810 µM) | 500 (≈ 1810 µM) |  | 500 (≈ 1810 µM) |  |  |  |  |  |  | 
20 | CN(C)c1ccc(C2=CC(=O)c3ccccc3C2=O)cc1 |  | 125 (≈ 451 µM) | 62.5 (≈ 225 µM) | 250 (≈ 901 µM) | 125 (≈ 451 µM) | 250 (≈ 901 µM) | 125 (≈ 451 µM) |  | 250 (≈ 901 µM) |  |  |  |  |  |  | 
21 | COC(=O)[C@H](C)NC1=CC(=O)c2ccccc2C1=O |  | 62.5 (≈ 241 µM) | 500 (≈ 1930 µM) | 500 (≈ 1930 µM) | 500 (≈ 1930 µM) | 500 (≈ 1930 µM) | 250 (≈ 964 µM) | 250 (≈ 964 µM) | 500 (≈ 1930 µM) |  |  |  |  |  |  | 
